miR122 inh: inhibitors of miR-122 in Huh7 cells | Huh7 miR-122 Renilla luciferase sensor, 48 h; neutral wells = 0, positive control = 100 | activation (reporter increase), % at 12.5 µM | 340,000 tested, 0.3% active | AID 602342;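 active means mean replicate activation score at least 90 and every replicate individually at or above 90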;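 further: higher luciferase means less miR-122 activity so hits act as miR-122 inhibitors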
Keap1-Nrf2 PPI: disrupts human Keap1 binding to Nrf2 peptide | 340,000 tested, 0.15% active | inhibition, % at 9.4 µM | Keap1 Kelch-Nrf2 peptide fluorescence polarization, 1536-well | Q14145 | AID 504523; in the data active means inhibition above about 12%;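 further: human Keap1 Kelch domain with fluorescein labeled Nrf2 9mer peptide probe; 0% = neutral control wells and 100% = peptide positive control; higher means more block of Keap1 binding to Nrf2 peptide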
LANA DNA inh: blocks KSHV LANA C-terminal domain binding to DNA; AID 504423; MBP-C-LANA/FAM-LBS DNA binding, fluorescence polarization; inhibition, % at 9 µM; 340,000 tested, 0.078% active;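 active means highest replicate inhibition at or above 60% at 9 µM, even if other replicates fall short; inactive means all replicates below 60% inhibition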;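 further: 0% = neutral control wells and 100% = 4 µM acridine orange control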
CAL PDZ FP-1: blocks peptide binding to the human CAL PDZ domain | purified CAL PDZ, TMR-peptide fluorescence polarization, 1 h | inhibition, % at 24.9 µM | AID 602252 | 300,000 tested, 0.92% active;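 active means mean inhibition of at least 30% with at least half of replicates also reaching 30%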;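 further: 0% = DMSO neutral control and 100% = excess unlabeled competitor peptide PRC23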
CAL PDZ FP-2: blocks peptide binding to human CAL PDZ domain | Q9HD26 | purified CAL PDZ, TMR-peptide fluorescence polarization, 1 h | inhibition, % at 20 µM | 330,000 tested, 0.02% active;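 active means highest replicate inhibition of at least 40%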;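 further: plate controls were DMSO neutral control wells for no effect and unlabeled competitor peptide control wells for full effect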
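Assay system – tagged CAL PDZ protein CerCALP, purified · Timing – 1 h at RT · Compound – single point, 20 µM · Measured by – fluorescence polarization from S- and P-plane intensities, G-factor corrected · Evaluation – inhibition from polarization loss · Probe or stimulus – TMR reporter peptide T*-PRC34 · Buffer or medium – pH 7.4 phosphate-saline buffer, reducing agent, detergent, IgG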
The depositor's hits bear a star; . = no result given; [ ] = remark or other dose. Only some compounds are listed: those with a hit (about 1.1% of all), similar ones and a draw of the others.

SMILES	miR122 inh	Keap1-Nrf2 PPI	LANA DNA inh	CAL PDZ FP-1	CAL PDZ FP-2
C[C@@H]1CN([C@H](C)CO)C(=O)c2cccc(NC(=O)c3ccncc3)c2O[C@@H]1CN(C)C(=O)Nc1ccc(C(F)(F)F)cc1	-4[16.7 µM]	.	.	.	.
CC(C)Cc1nnc(NC(=O)c2cc3c(s2)CCC3)s1	3	-4	-1	45*	-1
Cc1ccc(S(=O)(=O)Nc2ccc3c(c2)nc(CCN2CCOCC2)n3C)cc1	-6	-2	1	32*	-2
CC1CCN(Cc2nnnn2CCCC(=O)NCCc2cnn(C)c2)CC1	-7	1	0	113*	-3
COc1cc(C(=O)NCC2CCCCC2)cc(OC)c1OC	.	0	0	65*	-1
C[C@@H]1CN([C@@H](C)CO)C(=O)c2cc(C3=CCCCC3)cnc2O[C@@H]1CN(C)C(=O)c1ccccn1	-6[16.7 µM]	.	.	.	.
Cc1ccccc1S(=O)(=O)/N=C(/Nc1c(C)n(C)n(-c2ccccc2)c1=O)c1ccccc1	4	-4	6	40*	-1
Cc1ccc2c(c1)c1ncnc(N3CCOCC3)c1n2C	0	-2	0	42*	-1
CCN(CCO)Cc1csc2ccc(Cl)cc12	.	-4	1	-5	-1
COc1cc(C(=O)NCC(=O)OCC(=O)c2ccc[nH]2)cc(OC)c1OC	-5	1	0	61*	0
CCN1/C(=C/C=C/c2oc3ccc(-c4ccccc4)cc3[n+]2CC)Oc2ccc(-c3ccccc3)cc21	-11	-212	10	36*	-4
O=C(NCC1CCCO1)C(c1cccs1)N(Cc1cccs1)C(=O)Cn1nnc(-c2cccs2)n1 (configuration not stated)	116*	3	0	-2	.
Cc1nc2ccc(NS(=O)(=O)c3c(C)c(C)cc(C)c3C)cc2s1	125*	-1	0	3	-3
O=C(C[C@H]1CC[C@@H]2[C@H](COC[C@H](O)CN2Cc2cc(F)ccc2F)O1)NCc1ccc(Cl)cc1	-3[16.7 µM]	.	.	.	.
COC(=O)c1ccccc1-c1ccc(/C=N/NC(=O)c2cc3ccccc3o2)o1	4	-5	2	-9	-7
COc1ccc(NC(=O)Nc2ccc3c(c2)[C@@H]2C[C@H](CC(=O)NCC4CC4)O[C@@H](CO)[C@@H]2O3)cc1	4[16.7 µM]	.	.	.	.
COc1ccc(OCC(O)CN(C)C(=O)/C=C/c2cccc([N+](=O)[O-])c2)cc1 (configuration not stated)	.	-2	0	86*	-2
O=C(NCCC(=O)N1CCCC1)c1ccccc1Cl	.	-4	0	39*	0
C/C=C/c1ccc2c(c1)O[C@H](CN(C)S(=O)(=O)c1ccccc1)[C@H](C)CN([C@@H](C)CO)S2(=O)=O	268*[16.7 µM]	.	.	.	.
CC(C)(C)NC(=O)CCSc1nnc(-c2ccco2)o1	3	-1	-2	111*	16
CCc1ccc(/C=C(\Cl)c2nc3cc(Cl)ccc3c(=O)[nH]2)cc1	.	7	2	53*	-1
COc1ccccc1NC(=O)Nc1ccnn1Cc1cccs1	-29	0	-1	57*	-1
CCCn1c(SCC(=O)N2CCCC2)nc2c1c(=O)n(C)c(=O)n2C	-6	-4	1	-4	-1
Cc1onc(-c2c(Cl)cccc2Cl)c1C(=O)N1CCN(c2ccccc2)CC1	.	-3	-1	2	-3
CCCn1ncc(CN2CCC(n3nccc3NC(=O)c3ccccc3OC)CC2)c1C	-6	-1	-1	-2	0
Cc1cc(C)n2nc(SCc3cccc(S(=O)(=O)N(C)C)c3)nc2n1	.	0	0	43*	.
COc1ccc(CN(C#N)c2nc(C)cc(C)n2)cc1	-6	-7	-1	-2	-1
Cc1noc(C)c1S(=O)(=O)Nc1ccc2c(c1)C(=O)N([C@H](C)CO)C[C@@H](C)[C@H](CN(C)C(=O)Nc1ccc(F)cc1)O2	-2[16.7 µM]	.	.	.	.
CN(C)C(=O)C[C@H]1CC[C@H]2[C@H](COc3ccc(NC(=O)NCc4ccccc4)cc3C(=O)N2C)O1	-17[16.7 µM]	.	.	.	.
COCCCNc1c2c3c(cccc3[nH]c1=O)C(=O)c1ccccc1-2	39	167*	184*	.	8
